The values below come from ChEMBL document CHEMBL3580630, “Design and Synthesis of a Screening Library Using the Natural Product Scaffold 3-Chloro-4-hydroxyphenylacetic Acid” (2015).

In general, inhibition refers to the percentage by which the read-out fell short of the control.

SMILES strings stand for the structures. Active and inactive are the calls of the source. No cut-off for these calls is given here.

The first assay has as its system LNCaP. In words: Antilipogenic activity in human LNCAP cells assessed as reduction of cellular neutral lipid level at 10 uM after 48 hrs by nile red staining-based fluorescence microscopic analysis relative to control. In kind it is functional, cell-based.
Conditions: not given
In a few lines:
(§1)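 Cells were grown 72 h in phenol-red-free RPMI-1640 with 5% CSS, then exposed 48 h to 10 µM compound in 0.3% DMSO. Controls were DMSO alone (negative) and TOFA (positive). Cells were fixed in 4% paraformaldehyde for 20 min on ice, then stained 20 min at room temperature in the dark with 1.0 µg/mL DAPI and 0.25 µg/mL Nile Red in PBS. Imaging was at 10×. Neutral lipids were read in the Cy3 channel and phospholipids in Cy5, as mean fluorescence intensity per cell (~1500 cells/treatment). Statistics used one-way ANOVA with Dunnett's test.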
For the compound `O=C(Cc1ccc(O)c(Cl)c1)NCc1ccccc1F`, the outcome was Active.
Regarding `O=C(Cc1ccc(O)c(Cl)c1)NCc1cccc(F)c1`, the outcome was Active.
The same measure, in the same setting: the value for `O=C(Cc1ccc(O)c(Cl)c1)NCc1ccc(F)cc1` was “Active”; that for `CCCCCCCCCCCCCCOc1ccc(C(=O)O)o1` was “Active”.

In another assay the test system is LNCaP. In words: Cytotoxicity against human LNCAP cells assessed as inhibition of cell proliferation at 10 uM after 72 hrs by Alamar blue assay relative to control. In kind it is functional.
Conditions: not given
On the technique in general: Resazurin is reduced to fluorescent resorufin, in cell work by metabolically active cells.
Consider `CC(C)CCNC(=O)Cc1ccc(O)c(Cl)c1`, for which the inhibition at 10 µM is greater than 50%.
With `CN(C)CCNC(=O)Cc1ccc(O)c(Cl)c1`, the inhibition at 10 µM was greater than 50%.
Same read-out and setting: the same measure for `O=C(Cc1ccc(O)c(Cl)c1)NCCc1ccc(Br)cc1`: greater than 50%; for `O=C(Cc1ccc(O)c(Cl)c1)NCCc1ccccn1`: greater than 50%; for `CCN(CC)CCNC(=O)Cc1ccc(O)c(Cl)c1`: greater than 50%.
In the case of `O=C(Cc1ccc(O)c(Cl)c1)NCCc1ccccc1F`, the inhibition at 10 µM is greater than 50%.
Consider `O=C(O)Cc1ccc(O)c(Cl)c1`, for which the inhibition at 10 µM was greater than 50%.
For `O=C(Cc1ccc(O)c(Cl)c1)NCCN1CCOCC1`, the inhibition at 10 µM was greater than 50%.
As to `CN(C)CCCNC(=O)Cc1ccc(O)c(Cl)c1`, the inhibition at 10 µM was greater than 50%.
For `COC(=O)Cc1ccc(O)c(Cl)c1`, the inhibition at 10 µM is greater than 50%.
Still for that read-out and setting: the same measure for `O=C(Cc1ccc(O)c(Cl)c1)NCc1ccccc1F`: greater than 50%.
Still for that read-out and setting: the same measure for `CCN(CC)CCCNC(=O)Cc1ccc(O)c(Cl)c1`: greater than 50%; for `O=C(Cc1ccc(O)c(Cl)c1)NCc1ccc(Br)cc1`: greater than 50%; for `O=C(Cc1ccc(O)c(Cl)c1)NCCc1cccc(F)c1`: greater than 50%.
On the same count and under the same terms, the value for `O=C(Cc1ccc(O)c(Cl)c1)NCCN1CCNCC1` was greater than 50%; that for `O=C(Cc1ccc(O)c(Cl)c1)NCc1ccc(Cl)cc1` was greater than 50%; that for `O=C(Cc1ccc(O)c(Cl)c1)NCCc1ccc(Cl)cc1` was greater than 50%.
As for `O=C(Cc1ccc(O)c(Cl)c1)NCc1cccc(F)c1`, the inhibition at 10 µM is greater than 50%.
As for `O=C(Cc1ccc(O)c(Cl)c1)NCCc1ccccc1`, the inhibition at 10 µM was greater than 50%.
Still for that read-out and setting: the same measure for `O=C(Cc1ccc(O)c(Cl)c1)NCCc1ccc(F)cc1`: greater than 50%.
For the compound `O=C(Cc1ccc(O)c(Cl)c1)NCc1ccc(F)cc1`, the inhibition at 10 µM is greater than 50%.
With `O=C(Cc1ccc(O)c(Cl)c1)NCc1ccccc1`, the inhibition at 10 µM was greater than 50%.

Another assay relates to LNCaP. Description: Antilipogenic activity in human LNCAP cells assessed as reduction of cellular phospholipid level at 10 uM after 48 hrs by nile red staining-based fluorescence microscopic analysis relative to control. In kind it is functional, cell-based.
Conditions: not given
In a few lines:
as §1
For `O=C(Cc1ccc(O)c(Cl)c1)NCc1ccccc1F`, the outcome was Active.
Regarding `O=C(Cc1ccc(O)c(Cl)c1)NCc1cccc(F)c1`, the outcome was Active.
Take `O=C(Cc1ccc(O)c(Cl)c1)NCc1ccc(F)cc1`: the outcome was Active.
Turning to `CCCCCCCCCCCCCCOc1ccc(C(=O)O)o1`, the outcome was inactive.

In a further assay the test system is PC-3. Description: Antilipogenic activity in human PC3 cells assessed as reduction of cellular neutral lipid level at 10 uM after 48 hrs by nile red staining-based fluorescence microscopic analysis relative to control. In kind it is functional, cell-based.
Conditions: not given
In a few lines:
as §1
Consider `O=C(Cc1ccc(O)c(Cl)c1)NCc1ccccc1F`, for which the result was Active.
For the compound `O=C(Cc1ccc(O)c(Cl)c1)NCc1cccc(F)c1`, the outcome was Active.
Take `O=C(Cc1ccc(O)c(Cl)c1)NCc1ccc(F)cc1`: the outcome was Active.
The same measure, in the same setting: the same measure for `CCCCCCCCCCCCCCOc1ccc(C(=O)O)o1`: “Active”.

The subject of another assay is Plasmodium falciparum. In words: Antiparasitic activity against asexual intraerythrocytic stage of Plasmodium falciparum 3D7 assessed as inhibition of parasite replication at 10 uM after 72 hrs by DAPI staining-based microscopic analysis relative to control. Type of assay: functional. The note with it: 3D7, 72 h.
Regarding `CC(C)CCNC(=O)Cc1ccc(O)c(Cl)c1`, the inhibition at 10 µM is greater than 50%.
Consider `CN(C)CCNC(=O)Cc1ccc(O)c(Cl)c1`, for which the inhibition at 10 µM was greater than 50%.
On to `O=C(Cc1ccc(O)c(Cl)c1)NCCc1ccc(Br)cc1`, for which the inhibition at 10 µM was greater than 50%.
Still for that read-out and setting: the same measure for `O=C(Cc1ccc(O)c(Cl)c1)NCCc1ccccn1`: greater than 50%; for `CCN(CC)CCNC(=O)Cc1ccc(O)c(Cl)c1`: greater than 50%; for `O=C(Cc1ccc(O)c(Cl)c1)NCCc1ccccc1F`: greater than 50%.
Still for that read-out and setting: the same measure for `O=C(O)Cc1ccc(O)c(Cl)c1`: greater than 50%; for `O=C(Cc1ccc(O)c(Cl)c1)NCCN1CCOCC1`: greater than 50%; for `CN(C)CCCNC(=O)Cc1ccc(O)c(Cl)c1`: greater than 50%.
`COC(=O)Cc1ccc(O)c(Cl)c1`: the inhibition at 10 µM is greater than 50%.
Take `O=C(Cc1ccc(O)c(Cl)c1)NCc1ccccc1F`: the inhibition at 10 µM is greater than 50%.
On to `CCN(CC)CCCNC(=O)Cc1ccc(O)c(Cl)c1`, for which the inhibition at 10 µM is greater than 50%.
Consider `O=C(Cc1ccc(O)c(Cl)c1)NCc1ccc(Br)cc1`, for which the inhibition at 10 µM is greater than 50%.
Still for that read-out and setting: the value for `O=C(Cc1ccc(O)c(Cl)c1)NCCc1cccc(F)c1` was greater than 50%.
For the compound `O=C(Cc1ccc(O)c(Cl)c1)NCCN1CCNCC1`, the inhibition at 10 µM was greater than 50%.
In the case of `O=C(Cc1ccc(O)c(Cl)c1)NCc1ccc(Cl)cc1`, the inhibition at 10 µM was greater than 50%.
Turning to `O=C(Cc1ccc(O)c(Cl)c1)NCCc1ccc(Cl)cc1`, the inhibition at 10 µM is greater than 50%.
With `O=C(Cc1ccc(O)c(Cl)c1)NCc1cccc(F)c1`, the inhibition at 10 µM is greater than 50%.
Take `O=C(Cc1ccc(O)c(Cl)c1)NCCc1ccccc1`: the inhibition at 10 µM was greater than 50%.
On to `O=C(Cc1ccc(O)c(Cl)c1)NCCc1ccc(F)cc1`, for which the inhibition at 10 µM was greater than 50%.
Take `O=C(Cc1ccc(O)c(Cl)c1)NCc1ccc(F)cc1`: the inhibition at 10 µM is greater than 50%.
Regarding `O=C(Cc1ccc(O)c(Cl)c1)NCc1ccccc1`, the inhibition at 10 µM is greater than 50%.

The test system of another assay is Trypanosoma brucei brucei. In words: Antiparasitic activity against bloodstream form of Trypanosoma brucei brucei 427 assessed as inhibition of parasite replication at 10 uM after 72 hrs by resazurin assay relative to control. The note with it: Trypanosoma brucei, 427, 72 h. Type of assay: functional.
As to `CC(C)CCNC(=O)Cc1ccc(O)c(Cl)c1`, the inhibition at 10 µM was greater than 50%.
With `CN(C)CCNC(=O)Cc1ccc(O)c(Cl)c1`, the inhibition at 10 µM was greater than 50%.
As for `O=C(Cc1ccc(O)c(Cl)c1)NCCc1ccc(Br)cc1`, the inhibition at 10 µM was greater than 50%.
For the compound `O=C(Cc1ccc(O)c(Cl)c1)NCCc1ccccn1`, the inhibition at 10 µM is greater than 50%.
Consider `CCN(CC)CCNC(=O)Cc1ccc(O)c(Cl)c1`, for which the inhibition at 10 µM is greater than 50%.
For `O=C(Cc1ccc(O)c(Cl)c1)NCCc1ccccc1F`, the inhibition at 10 µM was greater than 50%.
In the case of `O=C(O)Cc1ccc(O)c(Cl)c1`, the inhibition at 10 µM is greater than 50%.
Turning to `O=C(Cc1ccc(O)c(Cl)c1)NCCN1CCOCC1`, the inhibition at 10 µM was greater than 50%.
As for `CN(C)CCCNC(=O)Cc1ccc(O)c(Cl)c1`, the inhibition at 10 µM was greater than 50%.
Turning to `COC(=O)Cc1ccc(O)c(Cl)c1`, the inhibition at 10 µM is greater than 50%.
Regarding `O=C(Cc1ccc(O)c(Cl)c1)NCc1ccccc1F`, the inhibition at 10 µM is greater than 50%.
As to `CCN(CC)CCCNC(=O)Cc1ccc(O)c(Cl)c1`, the inhibition at 10 µM was greater than 50%.
For the compound `O=C(Cc1ccc(O)c(Cl)c1)NCc1ccc(Br)cc1`, the inhibition at 10 µM is greater than 50%.
Turning to `O=C(Cc1ccc(O)c(Cl)c1)NCCc1cccc(F)c1`, the inhibition at 10 µM is greater than 50%.
With `O=C(Cc1ccc(O)c(Cl)c1)NCCN1CCNCC1`, the inhibition at 10 µM was greater than 50%.
Consider `O=C(Cc1ccc(O)c(Cl)c1)NCc1ccc(Cl)cc1`, for which the inhibition at 10 µM was greater than 50%.
Turning to `O=C(Cc1ccc(O)c(Cl)c1)NCCc1ccc(Cl)cc1`, the inhibition at 10 µM was greater than 50%.
In the case of `O=C(Cc1ccc(O)c(Cl)c1)NCc1cccc(F)c1`, the inhibition at 10 µM is greater than 50%.
Consider `O=C(Cc1ccc(O)c(Cl)c1)NCCc1ccccc1`, for which the inhibition at 10 µM was greater than 50%.
As for `O=C(Cc1ccc(O)c(Cl)c1)NCCc1ccc(F)cc1`, the inhibition at 10 µM was greater than 50%.
Same read-out and setting: the value for `O=C(Cc1ccc(O)c(Cl)c1)NCc1ccc(F)cc1` was greater than 50%.
Regarding `O=C(Cc1ccc(O)c(Cl)c1)NCc1ccccc1`, the inhibition at 10 µM was greater than 50%.

The subject of a further assay is PC-3. Description: Antilipogenic activity in human PC3 cells assessed as reduction of cellular phospholipid level at 10 uM after 48 hrs by nile red staining-based fluorescence microscopic analysis relative to control. In kind it is functional, cell-based.
Conditions: not given
In a few lines:
as §1
For the compound `O=C(Cc1ccc(O)c(Cl)c1)NCc1ccccc1F`, the result was Active.
For the compound `O=C(Cc1ccc(O)c(Cl)c1)NCc1cccc(F)c1`, the outcome was Active.
For `O=C(Cc1ccc(O)c(Cl)c1)NCc1ccc(F)cc1`, the result was Active.
Turning to `CCCCCCCCCCCCCCOc1ccc(C(=O)O)o1`, the result was inactive.
